From ChEMBL document CHEMBL5724801, “EUbOPEN Chemogenomics Library - Multiplex” (2024)
Values joined by “and” are separate entries in the source; they are usually repeats but may differ in a detail not shown here. Equal values may be shown once.

Tested on: HEK-293T
Experiment: Multiplex assay against HEK293T
Assay type: toxicity, cell-based
Conditions: human
Outline: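 Hoechst33342, BioTracker Green Microtubule Cytoskeleton Dye, MitoTracker Red and Annexin V Alexa Fluor 680 were added to live cells at seeding, and imaging on a CQ1 microscope at 37°C and 5% CO2 followed compound addition. Gating by CellPathfinder machine learning separated cells into Hoechst high-intensity objects or normal cells, then normal cells into healthy, pyknosed or fragmented nuclei, then pyknosed cells into mitotic or apoptotic. Per cents of healthy-nucleus cells are reported for the tubulin, mitochondrial-mass and membrane-permeability phenotypes.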

[1] = 12 h, 1 µM, compound concentration 1 uM
[2] = 12 h, 10 µM, compound concentration 10 uM
[3] = 24 h, 1 µM, compound concentration 1 uM
[4] = 24 h, 10 µM, compound concentration 10 uM
[5] = 48 h, 1 µM, compound concentration 1 uM
[6] = 48 h, 10 µM, compound concentration 10 uM

SMILES: O=C(Nc1cc(-c2ccccc2)nn1-c1ccccc1F)c1ccc([N+](=O)[O-])cc1
- Population Apoptotic (%) [1]: 33% and 37%
- Population Fragmented Nuclei (%) [1]: 7% and 6%
- Population Healthy Nuclei (%) [1]: 78% and 83%
- Population Hoechst High Intensity Objects (%) [1]: 9% and 6%
- Population Membrane Permeable-Phenotype (%) [1]: 0%
- Population Mitochondria Different-Phenotype (%) [1]: 31% and 48%
- Population Mitotic Cells (%) [1]: 66% and 62%
- Population Normal (%) [1]: 90% and 94%
- Population Pyknosed Nuclei (%) [1]: 13% and 9%
- Population Tubulin-Different-Phenotype (%) [1]: 19%
- Total Cell Count [1]: 402 and 417
- Population Apoptotic (%) [2]: 37% and 44%
- Population Fragmented Nuclei (%) [2]: 10% and 6%
- Population Healthy Nuclei (%) [2]: 71% and 73%
- Population Hoechst High Intensity Objects (%) [2]: 5% and 6%
- Population Membrane Permeable-Phenotype (%) [2]: 0%
- Population Mitochondria Different-Phenotype (%) [2]: 41% and 65%
- Population Mitotic Cells (%) [2]: 62% and 55%
- Population Normal (%) [2]: 94% and 93%
- Population Pyknosed Nuclei (%) [2]: 17% and 20%
- Population Tubulin-Different-Phenotype (%) [2]: 40% and 45%
- Total Cell Count [2]: 342 and 367
- Population Apoptotic (%) [3]: 33% and 35%
- Population Fragmented Nuclei (%) [3]: 8% and 12%
- Population Healthy Nuclei (%) [3]: 78%
- Population Hoechst High Intensity Objects (%) [3]: 4%
- Population Membrane Permeable-Phenotype (%) [3]: 0% and 1%
- Population Mitochondria Different-Phenotype (%) [3]: 21% and 31%
- Population Mitotic Cells (%) [3]: 66% and 64%
- Population Normal (%) [3]: 95%
- Population Pyknosed Nuclei (%) [3]: 12% and 8%
- Population Tubulin-Different-Phenotype (%) [3]: 17% and 16%
- Total Cell Count [3]: 481 and 530
- Population Apoptotic (%) [4]: 15% and 22%
- Population Fragmented Nuclei (%) [4]: 9% and 7%
- Population Healthy Nuclei (%) [4]: 77% and 83%
- Population Hoechst High Intensity Objects (%) [4]: 2% and 3%
- Population Membrane Permeable-Phenotype (%) [4]: 0%
- Population Mitochondria Different-Phenotype (%) [4]: 35% and 47%
- Population Mitotic Cells (%) [4]: 84% and 77%
- Population Normal (%) [4]: 97% and 96%
- Population Pyknosed Nuclei (%) [4]: 13% and 8%
- Population Tubulin-Different-Phenotype (%) [4]: 35% and 33%
- Total Cell Count [4]: 434 and 482
- Population Apoptotic (%) [5]: 17% and 33%
- Population Fragmented Nuclei (%) [5]: 13% and 17%
- Population Healthy Nuclei (%) [5]: 79% and 74%
- Population Hoechst High Intensity Objects (%) [5]: 3% and 2%
- Population Membrane Permeable-Phenotype (%) [5]: 2%
- Population Mitochondria Different-Phenotype (%) [5]: 14% and 15%
- Population Mitotic Cells (%) [5]: 82% and 66%
- Population Normal (%) [5]: 96% and 97%
- Population Pyknosed Nuclei (%) [5]: 7%
- Population Tubulin-Different-Phenotype (%) [5]: 9% and 11%
- Total Cell Count [5]: 893 and 799
- Population Apoptotic (%) [6]: 22% and 20%
- Population Fragmented Nuclei (%) [6]: 12% and 15%
- Population Healthy Nuclei (%) [6]: 77%
- Population Hoechst High Intensity Objects (%) [6]: 2% and 3%
- Population Membrane Permeable-Phenotype (%) [6]: 2% and 1%
- Population Mitochondria Different-Phenotype (%) [6]: 19% and 27%
- Population Mitotic Cells (%) [6]: 77% and 79%
- Population Normal (%) [6]: 97% and 96%
- Population Pyknosed Nuclei (%) [6]: 9% and 6%
- Population Tubulin-Different-Phenotype (%) [6]: 23% and 26%
- Total Cell Count [6]: 671 and 666

SMILES: Nc1nccc(-c2ccn3c(N)nccc23)n1
- Population Apoptotic (%) [1]: 15.46% and 10.1%
- Population Fragmented Nuclei (%) [1]: 3.18% and 4.55%
- Population Healthy Nuclei (%) [1]: 68.79% and 31.17%
- Population Hoechst High Intensity Objects (%) [1]: 0%
- Population Membrane Permeable-Phenotype (%) [1]: 0.42% and 2.08%
- Population Mitochondria Different-Phenotype (%) [1]: 32.35% and 27.08%
- Population Mitotic Cells (%) [1]: 84.54% and 89.9%
- Population Normal (%) [1]: 100%
- Population Pyknosed Nuclei (%) [1]: 28.03% and 64.29%
- Total Cell Count [1]: 346 and 154
- Population Apoptotic (%) [2]: 15.73% and 12.77%
- Population Fragmented Nuclei (%) [2]: 2.41% and 4.48%
- Population Healthy Nuclei (%) [2]: 66.9% and 25.37%
- Population Hoechst High Intensity Objects (%) [2]: 0.34% and 0%
- Population Membrane Permeable-Phenotype (%) [2]: 1.03% and 0%
- Population Mitochondria Different-Phenotype (%) [2]: 38.66% and 17.65%
- Population Mitotic Cells (%) [2]: 84.27% and 87.23%
- Population Normal (%) [2]: 99.66% and 100%
- Population Pyknosed Nuclei (%) [2]: 30.69% and 70.15%
- Total Cell Count [2]: 291 and 134
- Population Apoptotic (%) [3]: 20.19% and 15.91%
- Population Fragmented Nuclei (%) [3]: 1.49% and 2.84%
- Population Healthy Nuclei (%) [3]: 76.43% and 34.75%
- Population Hoechst High Intensity Objects (%) [3]: 0% and 2.08%
- Population Membrane Permeable-Phenotype (%) [3]: 1.11% and 4.08%
- Population Mitochondria Different-Phenotype (%) [3]: 17.78% and 20.41%
- Population Mitotic Cells (%) [3]: 79.81% and 84.09%
- Population Normal (%) [3]: 100% and 97.92%
- Population Pyknosed Nuclei (%) [3]: 22.08% and 62.41%
- Population Tubulin-Different-Phenotype (%) [3]: 14.44% and 12.24%
- Population Apoptotic (%) [4]: 20.31% and 14.47%
- Population Fragmented Nuclei (%) [4]: 1.23% and 6.87%
- Population Healthy Nuclei (%) [4]: 79.14% and 35.11%
- Population Hoechst High Intensity Objects (%) [4]: 0.61% and 0%
- Population Membrane Permeable-Phenotype (%) [4]: 0% and 2.17%
- Population Mitochondria Different-Phenotype (%) [4]: 20.93% and 19.57%
- Population Mitotic Cells (%) [4]: 79.69% and 85.53%
- Population Normal (%) [4]: 99.39% and 100%
- Population Pyknosed Nuclei (%) [4]: 19.63% and 58.02%
- Population Tubulin-Different-Phenotype (%) [4]: 11.63% and 8.7%
- Total Cell Count [4]: 328 and 131
- Population Apoptotic (%) [5]: 8% and 18.75%
- Population Fragmented Nuclei (%) [5]: 5.17% and 4.03%
- Population Healthy Nuclei (%) [5]: 89.44% and 63.76%
- Population Hoechst High Intensity Objects (%) [5]: 0.11% and 0.67%
- Population Membrane Permeable-Phenotype (%) [5]: 5.66% and 3.16%
- Population Mitochondria Different-Phenotype (%) [5]: 18.92% and 21.05%
- Population Mitotic Cells (%) [5]: 92% and 81.25%
- Population Normal (%) [5]: 99.89% and 99.33%
- Population Apoptotic (%) [6]: 20% and 39.39%
- Population Fragmented Nuclei (%) [6]: 5.81% and 7.8%
- Population Healthy Nuclei (%) [6]: 85.77% and 68.79%
- Population Hoechst High Intensity Objects (%) [6]: 0.37% and 1.4%
- Population Membrane Permeable-Phenotype (%) [6]: 1.31% and 2.06%
- Population Mitochondria Different-Phenotype (%) [6]: 36.24% and 23.71%
- Population Mitotic Cells (%) [6]: 80% and 60.61%
- Population Normal (%) [6]: 99.63% and 98.6%
- Population Pyknosed Nuclei (%) [6]: 8.43% and 23.4%

SMILES: N#Cc1ccnc(Nc2cc(C3CCN(C4COC4)CC3)cc(N3CCC(F)(F)C3)n2)c1
- Population Apoptotic (%) [1]: 18.37% and 8.2%
- Population Fragmented Nuclei (%) [1]: 1.49% and 2.08%
- Population Healthy Nuclei (%) [1]: 25.74% and 13.19%
- Population Hoechst High Intensity Objects (%) [1]: 0.98% and 0%
- Population Membrane Permeable-Phenotype (%) [1]: 0%
- Population Mitotic Cells (%) [1]: 81.63% and 91.8%
- Population Normal (%) [1]: 99.02% and 100%
- Population Pyknosed Nuclei (%) [1]: 72.77% and 84.72%
- Population Tubulin-Different-Phenotype (%) [1]: 32.69% and 42.11%
- Total Cell Count [1]: 204 and 144
- Population Apoptotic (%) [2]: 23.38% and 27.5%
- Population Fragmented Nuclei (%) [2]: 5.2% and 14.04%
- Population Healthy Nuclei (%) [2]: 20.07% and 15.79%
- Population Hoechst High Intensity Objects (%) [2]: 0.37% and 0.87%
- Population Mitotic Cells (%) [2]: 76.62% and 72.5%
- Population Normal (%) [2]: 99.63% and 99.13%
- Population Pyknosed Nuclei (%) [2]: 74.72% and 70.18%
- Total Cell Count [2]: 270 and 230
- Population Apoptotic (%) [3]: 44.81% and 25.93%
- Population Fragmented Nuclei (%) [3]: 1.81% and 1.57%
- Population Hoechst High Intensity Objects (%) [3]: 0.72% and 0.78%
- Population Membrane Permeable-Phenotype (%) [3]: 2.56% and 0%
- Population Mitochondria Different-Phenotype (%) [3]: 41.88% and 35.29%
- Population Mitotic Cells (%) [3]: 55.19% and 74.07%
- Population Normal (%) [3]: 99.28% and 99.22%
- Population Pyknosed Nuclei (%) [3]: 55.8% and 85.04%
- Population Tubulin-Different-Phenotype (%) [3]: 49.57% and 23.53%
- Total Cell Count [3]: 278 and 128
- Population Apoptotic (%) [4]: 63.77% and 56.46%
- Population Fragmented Nuclei (%) [4]: 4.87% and 13.57%
- Population Healthy Nuclei (%) [4]: 17.6% and 19.91%
- Population Hoechst High Intensity Objects (%) [4]: 0.74% and 0%
- Population Membrane Permeable-Phenotype (%) [4]: 0% and 9.09%
- Population Mitotic Cells (%) [4]: 36.23% and 43.54%
- Population Normal (%) [4]: 99.26% and 100%
- Population Pyknosed Nuclei (%) [4]: 77.53% and 66.52%
- Total Cell Count [4]: 269 and 221
- Population Fragmented Nuclei (%) [5]: 4.08% and 0.7%
- Population Healthy Nuclei (%) [5]: 73.7% and 38.46%
- Population Hoechst High Intensity Objects (%) [5]: 0.23% and 0.69%
- Population Membrane Permeable-Phenotype (%) [5]: 4.31% and 3.64%
- Population Mitochondria Different-Phenotype (%) [5]: 60.62% and 56.36%
- Population Mitotic Cells (%) [5]: 69.39% and 90.8%
- Population Normal (%) [5]: 99.77% and 99.31%
- Population Pyknosed Nuclei (%) [5]: 22.22% and 60.84%
- Population Apoptotic (%) [6]: 88.68% and 82.35%
- Population Fragmented Nuclei (%) [6]: 5.62% and 11.71%
- Population Healthy Nuclei (%) [6]: 14.98% and 13.66%
- Population Hoechst High Intensity Objects (%) [6]: 0.37% and 0.49%
- Population Membrane Permeable-Phenotype (%) [6]: 5% and 3.57%
- Population Mitotic Cells (%) [6]: 11.32% and 17.65%
- Population Normal (%) [6]: 99.63% and 99.51%
- Population Pyknosed Nuclei (%) [6]: 79.4% and 74.63%
- Total Cell Count [6]: 268 and 206
